Experimental data: article PMC3356098 (Frontiers in Endocrinology, 2012)

Biological target: RXFP2 (Homo sapiens, UniProt Q8WXD0)
Type: cell-based
Conditions: for agonist/antagonist character at RXFP2 (in words): cAMP reporter gene assay
Summary of the method: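 HEK-293T cells were co-transfected in 96-well format with RXFP2 and a pCRE–β-galactosidase reporter plasmid. They were exposed to increasing concentrations of test peptide for 6 h, then the medium was aspirated and the cells frozen at −80°C overnight before β-galactosidase was measured. Signals were normalised to the maximal native INSL3 response. Triplicates were run in three experiments, with pEC50 from a variable-slope sigmoidal fit.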

Sequence of RXFP2 (Q8WXD0 whole entry): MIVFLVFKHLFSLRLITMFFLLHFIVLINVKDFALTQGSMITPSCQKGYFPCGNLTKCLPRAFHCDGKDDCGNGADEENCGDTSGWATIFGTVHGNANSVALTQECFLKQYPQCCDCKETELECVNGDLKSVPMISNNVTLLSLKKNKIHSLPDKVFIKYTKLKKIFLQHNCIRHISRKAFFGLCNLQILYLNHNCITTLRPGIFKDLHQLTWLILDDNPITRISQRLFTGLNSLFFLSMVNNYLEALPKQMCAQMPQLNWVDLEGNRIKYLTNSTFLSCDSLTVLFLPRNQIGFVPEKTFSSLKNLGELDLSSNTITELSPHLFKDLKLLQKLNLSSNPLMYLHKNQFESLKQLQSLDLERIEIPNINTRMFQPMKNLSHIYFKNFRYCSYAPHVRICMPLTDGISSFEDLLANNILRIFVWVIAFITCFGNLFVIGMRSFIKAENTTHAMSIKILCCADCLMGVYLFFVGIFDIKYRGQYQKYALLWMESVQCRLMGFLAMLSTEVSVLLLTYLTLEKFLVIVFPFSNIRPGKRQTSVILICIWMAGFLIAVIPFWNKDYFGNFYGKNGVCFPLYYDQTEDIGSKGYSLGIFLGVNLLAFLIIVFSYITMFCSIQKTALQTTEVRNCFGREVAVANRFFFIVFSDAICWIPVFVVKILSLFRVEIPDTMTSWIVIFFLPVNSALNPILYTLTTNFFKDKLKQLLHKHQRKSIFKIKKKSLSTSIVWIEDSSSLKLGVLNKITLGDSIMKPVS

agonist/antagonist character at RXFP2 (in words)	ability to stimulate cAMP activity in RXFP2 expressing cells (in concentrations up to 1 μM)	Compound
partial agonist		CSCC[C@H](NC(=O)[C@H](CCC(=O)O)NC(=O)[C@@H]1CCCN1C(=O)[C@@H](NC(=O)[C@@H]1CCCN1)[C@@H](C)O)C(=O)N[C@@H](CCCNC(=N)N)C(=O)N[C@@H](CCC(=O)O)C(=O)N[C@@H](CCCCN)C(=O)N[C@@H](CC(C)C)C(=O)N[C@H]1CSSC[C@@H]2NC(=O)[C@@H](NC(=O)[C@H](CCCCN)NC(=O)[C@H](CC(N)=O)NC(=O)[C@H](C)NC(=O)[C@H](CC(C)C)NC(=O)[C@H](C)NC(=O)[C@H](CO)NC(=O)[C@H](Cc3ccc(O)cc3)NC(=O)[C@H](CC(C)C)NC(=O)[C@@H]3CCC(=O)N3)CSSC[C@H](NC(=O)CNC(=O)[C@H](C(C)C)NC(=O)[C@H](Cc3c[nH]cn3)NC2=O)C(=O)N[C@@H]([C@@H](C)O)C(=O)N[C@@H](CCCCN)C(=O)N[C@@H](CCCNC(=N)N)C(=O)N[C@@H](CO)C(=O)N[C@@H](CC(C)C)C(=O)N[C@@H](C)C(=O)N[C@@H](CCCNC(=N)N)C(=O)N[C@@H](Cc2ccccc2)C(=O)N[C@H](C(=O)O)CSSC[C@@H](C(=O)NCC(=O)NCC(=O)N2CCC[C@H]2C(=O)N[C@@H](CCCNC(=N)N)C(=O)N[C@@H](Cc2c[nH]c3ccccc23)C(=O)N[C@@H](CO)C(=O)N[C@H](C(=O)N[C@@H](CCC(=O)O)C(=O)N[C@@H](C)C(=O)O)[C@@H](C)O)NC(=O)[C@H](C(C)C)NC(=O)[C@H](CCCNC(=N)N)NC(=O)[C@H](C(C)C)NC(=O)[C@H](CC(C)C)NC(=O)[C@H](C)NC(=O)[C@H](CCCNC(=N)N)NC(=O)[C@H](C(C)C)NC(=O)[C@H](Cc2ccccc2)NC(=O)[C@H](Cc2c[nH]cn2)NC(=O)[C@H](Cc2c[nH]cn2)NC(=O)CNC1=O [H2-A/INSL3-B]
high affinity antagonists	unable to stimulate cAMP	CSCC[C@H](NC(=O)[C@H](CCC(=O)O)NC(=O)[C@@H]1CCCN1C(=O)[C@@H](NC(=O)[C@@H]1CCCN1)[C@@H](C)O)C(=O)N[C@@H](CCCNC(=N)N)C(=O)N[C@@H](CCC(=O)O)C(=O)N[C@@H](CCCCN)C(=O)N[C@@H](CC(C)C)C(=O)N[C@H]1CSSC[C@@H]2NC(=O)[C@@H](NC(=O)[C@H](CC(C)C)NC(=O)[C@@H](NC(=O)[C@H](CCC(N)=O)NC(=O)[C@H](CC(C)C)NC(=O)[C@H](CC(=O)O)NC(=O)[C@@H]3CCC(=O)N3)[C@@H](C)O)CSSC[C@H](NC(=O)CNC(=O)[C@H](CC(=O)O)NC(=O)[C@H]([C@@H](C)O)NC2=O)C(=O)N[C@@H](CO)C(=O)N[C@@H](CCSC)C(=O)N[C@@H]([C@@H](C)O)C(=O)N[C@@H](CC(=O)O)C(=O)N[C@@H](CC(C)C)C(=O)N[C@@H](CO)C(=O)N[C@@H](C)C(=O)N[C@@H](CC(C)C)C(=O)N[C@H](C(=O)O)CSSC[C@@H](C(=O)NCC(=O)NCC(=O)N2CCC[C@H]2C(=O)N[C@@H](CCCNC(=N)N)C(=O)N[C@@H](Cc2c[nH]c3ccccc23)C(=O)N[C@@H](CO)C(=O)N[C@H](C(=O)N[C@@H](CCC(=O)O)C(=O)N[C@@H](C)C(=O)O)[C@@H](C)O)NC(=O)[C@H](C(C)C)NC(=O)[C@H](CCCNC(=N)N)NC(=O)[C@H](C(C)C)NC(=O)[C@H](CC(C)C)NC(=O)[C@H](C)NC(=O)[C@H](CCCNC(=N)N)NC(=O)[C@H](C(C)C)NC(=O)[C@H](Cc2ccccc2)NC(=O)[C@H](Cc2c[nH]cn2)NC(=O)[C@H](Cc2c[nH]cn2)NC(=O)CNC1=O [INSL5-A/INSL3-B]
